AI-2 QS mod: modulates the Vibrio harveyi AI-2 quorum sensing system; activity change, % at 7.5 µM; hit rate 0.4% among 300,000; Vibrio harveyi JMH597 AI-2 luminescence/OD600 ratio, 9 h; hits give low values; strain lacks LuxN and CqsS sensors; 0 = neutral-control median; AID 2094; in the data active = activity change below about -75%, passing the limit was not always enough; inconclusive = no clear call, values can overlap the other calls;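 also: luminescence divided by OD600 gain over 9 h not by final OD600 alone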
core dimer inh: HCV core protein dimerization inhibition. TR-FRET GST/Flag-core106 dimerization, 1536-well. inhibition, % at 5 µM. hit rate 0.33% among 300,000. AID 1899;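 active = inhibition above the mean of all tested compounds plus 3 SD, set per screening campaign, cut at about 45% in these data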
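assay system = GST-tagged and Flag-tagged HCV core protein residues 1-106 | controls = unlabelled core106 and no-GST-core106 wells | incubation = compound-protein-antibody incubation 4 h at 22.5 °C | probe or stimulus = Eu donor and XL665 acceptor anti-tag antibodies | read-out = % inhibition based on acceptor/donor emission ratio | signal = TR-FRET 671 and 617 nm emission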
HSF1 activator: increases HSF-1 driven luciferase reporter signal; NIH3T3-HGL HSF-1 luciferase reporter, MG132, 8 h; 100% = twice DMSO control signal; activation, % at 9 µM; hit rate 1.7% among 300,000; AID 504408;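 active = mean replicate activation of at least 50% with a set share of replicates each reaching 50%; inconclusive = only one of those two conditions met; inactive = mean below 50% and too few replicates reaching it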;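 also: 0% = median of the neutral control wells and 100% = twice that signal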
PHOSPHO1 block: PHOSPHO1 (human) inhibition; recombinant PHOSPHO1, absorbance phosphatase assay; Q8TCT1; hit rate 1.1% among 290,000; inhibition, % at 13.3 µM; in the data active = inhibition above about 60%
Target sequence (Q8TCT1 whole entry, looked up): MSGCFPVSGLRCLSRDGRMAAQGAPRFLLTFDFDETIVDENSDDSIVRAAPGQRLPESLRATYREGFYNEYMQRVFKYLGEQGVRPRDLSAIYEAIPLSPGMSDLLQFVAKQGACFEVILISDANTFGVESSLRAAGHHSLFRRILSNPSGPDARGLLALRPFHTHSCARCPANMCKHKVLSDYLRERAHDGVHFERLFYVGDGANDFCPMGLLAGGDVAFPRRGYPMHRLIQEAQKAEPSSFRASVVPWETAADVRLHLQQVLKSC
HSF1 inhib: HSF1 inhibition | NIH3T3-HGL HSE-luciferase, MG132-induced, luminescence 8 h; hits give low values | activity change, negative = inhibition, % at 7.5 µM (by protocol) | hit rate 0.77% among 300,000;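 active = more than half of replicate wells show activity change below -50%, luminescence cut by over half; inconclusive = some wells, but at most half, below -50%; inactive = no replicate well below -50%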;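 also: luciferase reports HSF-1 transcriptional activity via heat shock element; 0% = median of DMSO wells and -100% = zero luminescence signal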
ALR H2O2 inh: human ALR oxidase inhibition via reduced H2O2. P55789. purified ALR, DTT oxidation, H2O2 HRP-luminol luminescence. inhibition, % (no concentration beside the values). hit rate 3.8% among 290,000. AID 485317;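 active = mean replicate inhibition above about 79%, with every replicate also reaching it, limit read from the data; inconclusive = only one of the two criteria met; inactive = mean below limit and not every replicate reaching it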
Active calls of the source: *; ? = inconclusive; / = not tested or not shown. A selection: hits, their analogues and other compounds. The true share with any hit is near 6.8%.

SMILES	AI-2 QS mod	core dimer inh	HSF1 activator	PHOSPHO1 block	HSF1 inhib	ALR H2O2 inh
Cc1cccc(OCC(=O)Nc2cc(C)c(C)cc2O)c1	-16	5	12	7	5	1
CC(C)c1nc(SCC(=O)Nc2ccc(N3CCOCC3)cc2)c2ccccc2n1	16	13	19	-4	16	99*
c1ccc(Nc2cc(Nc3ccccc3)[nH]n2)cc1	-88*	-13	36	69*	16	61
CCN(Cc1ccccc1)C(=O)CN1C(=O)COc2ccc(S(=O)(=O)NC3CCCC3)cc21	12	5	2	63*	2	0
COc1ccc(C(c2nnnn2C2CCCC2)N2CCN(C(=O)c3ccco3)CC2)cc1OC (configuration not stated)	24	2	-7	51	-1	-16
Cc1cc(/C=C2/C(=O)N(C)C(=S)N2C)ccc1N1CCCC1	12	-16	74*	18	39	32
COc1cccc(NC(=O)CSc2nc3c(sc4ccccc43)c(=O)n2CCCN2CCCC2)c1	-1	-10	-11	13	6	97*
O=C(NCc1ccccc1Cl)C1CCCN(S(=O)(=O)c2cnc[nH]2)C1 (configuration not stated)	27	-1	-2	-2	-4	94*
O=C(Cc1cccc2ccccc12)N1CCN(c2ncccn2)CC1	5	2	4	24	2	0
O=C(CSS(=O)(=O)O)N1CCN(C(=O)c2ccoc2)CC1	7	-4	-10	40	-3	98*
CC(=O)Nc1cccc(OCc2ccc(S(=O)(=O)Cc3ccccc3)cc2)c1	33	-2	28	-6	0	1
CC(=O)NCCc1nc2ccccc2n1Cc1ccccc1	20	3	-1	-7	0	-1
CCC(c1nnnn1Cc1ccco1)N(Cc1cc2cc(C)cc(C)c2[nH]c1=O)CC1CCCO1 (configuration not stated)	35	6	64*	6	52	10
CN(C)/C(=N\S(=O)(=O)c1ccc(Br)cc1)c1ccccc1	11	-12	3	35	1	/
CCN(CC)CCn1c2c(c(SCC(=O)Nc3cc(C)on3)nc1=O)CCCC2	19	-3	6	/	-4	1
Oc1ccccc1/C=N/N1CCCCC1	12	-4	-9	24	-4	-38
COc1cc(C=O)ccc1OCCCOc1ccccc1[N+](=O)[O-]	13	-2	23	16	24	/
COC(=O)CCC(=O)Nc1ccc(Cl)c(Cl)c1	1	-1	/	12	/	-8
O=C(c1ccccc1)c1coc2ccc(O)c(Cl)c12	-1	-6	5	-26	2	99*
CCOc1ccc(NC(=O)CCC(=O)NNC(=O)c2cccc([N+](=O)[O-])c2)cc1	/	/	/	/	/	-1
Nn1c(SCC(=O)NCc2ccccc2)nnc1C1CC1	16	-6	52*	20	12	16
Cc1n[nH]c(C)c1Sc1ccccc1N	16	-2	-1	36	-3	96*
CCCc1cc(C(=O)Nc2nccs2)cs1	27	0	86*	-3	53	-3
O=C(CNCc1ccc(F)cc1)Nc1ccc(C(=O)N2CCCCC2)cc1	10	-4	-2	22	-2	0
COc1ccc(NC2CCCN(C(=O)CN3CCOC3=O)C2)cc1 (configuration not stated)	3	10	17	10	2	98*
Nc1nonc1C(=O)NCCN=Cc1cc(Cc2ccccc2)cc(Br)c1O	-149*	3	29	18	3	3
COc1cccc(Nc2ncnc3sc(C)cc23)c1	24	5	69*	47	33	-4
N=C1S/C(=C\c2ccc(-c3ccccc3C(=O)O)o2)C(=O)N1c1ccc2c(c1)OCO2	42	/	-8	8	2	/
COc1cccc(/C=N/NC(=O)c2ccccc2NC(=O)c2ccco2)c1OC	8	-6	17	28	5	-2
